Results reported in ChEMBL document CHEMBL2321691 (J Med Chem, 2013).
The source made the active and inactive calls. The calls are words filed in the database; no cut-off is given here.

Experiments:
HT-29 = assay: Cytotoxicity against human HT-29 cells assessed as growth inhibition after 72 hrs by XTT assay; format: functional, cell-based; conditions: HT-29, 72 h
How it was run: (§1)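 Cells seeded at 1.5 x 10^3 per well (A549, HeLa, HT-29) or 3 x 10^3 (HL-60) in medium with 10% heat-inactivated FBS. Compound tested from 10-5 to 10-13 M for 72 h at 37 °C, then XTT readout. […] Triplicate wells, three experiments; mean ± S.D.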

A549 = assay: Cytotoxicity against human A549 cells assessed as growth inhibition after 72 hrs by XTT assay; format: functional, cell-based; conditions: A549, 72 h; how it was run: as §1
HeLa [1] = assay: Cytotoxicity against human HeLa cells assessed as growth inhibition after 72 hrs by XTT assay
Bos taurus = species: Bos taurus; assay: Inhibition of bovine brain tubulin polymerization at 20 uM after 30 mins by spectrophotometry
How it was run: (§2)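 Bovine brain tubulin at 1.5 mg/mL, pH 6.7, in 0.1 M MES, 1 mM EGTA, 1 mM MgCl2, 1 mM β-ME, 1.5 mM GTP with ligand. Incubated 20 °C for 30 min, then on ice 10 min. Assembly read as the A450 rise on a shift from 4 to 38 °C; inhibition is plateau minus baseline against ligand-free control. IC50 from monoexponential fits.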

[2] = Inhibition of bovine brain tubulin polymerization after 30 mins by spectrophotometry; parameters: species or system Bos taurus; how it was run: as §2
HL-60 = assay: Cytotoxicity against human HL60 cells assessed as growth inhibition after 72 hrs by XTT assay; format: functional, cell-based; conditions: HL-60, 72 h; how it was run: as §1
HeLa [3] = assay: Inhibition of microtubule system in human HeLa cells at 10 nM after 18 hrs by confocal microscopic analysis; format: cell-based
How it was run: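 HeLa cells grown on poly-L-lysine coverslips and treated 18 h at 10^-8 M. Washed in HPEM (pH 6.6), fixed 15 min in 4% paraformaldehyde, permeabilized with 0.5% Triton X-100. Stained with anti-α-tubulin (1:150, 1 h), then CY3 anti-mouse IgG (1:100, 1 h, 4 °C). Imaged by confocal microscopy; representative of at least three experiments.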

inhibition (Bos taurus) [%]	IC50 [2] [nM]	Structure (SMILES)	IC50 (HT-29) [nM]	IC50 (A549) [nM]	IC50 (HeLa [1]) [nM]	IC50 (HL-60) [nM]	inhibition (HeLa [3])
98	5900	COc1ccc(C(=CC=O)c2ccc3c(c2)c(C=O)cn3C)c(OC)c1OC	300	350	300	300	
87		COc1ccc(C(C)c2ccc3c(ccn3C)c2)c(OC)c1OC (stereo not given)	330	470	310	370	
97	4700	C=C(c1ccc2c(ccn2C)c1)c1ccc(OC)c(OC)c1OC	310	730	32	280	
93	2600	C=C(c1cc(OC)c(OC)c(OC)c1)c1ccc2c(c1)c(C=NO)cn2C	33	30	6.2	21	Active
73		COc1ccc(C(=O)c2ccc3c(c2)c(C=O)cn3C)c(OC)c1OC	5300	> 10000	780	780	
0		COc1ccc(C(C)c2ccc3c(c2)c(C=NN)cn3C)c(OC)c1OC (stereo not given)	3200	> 10000	430	1800	
40		COc1ccc(C(=O)c2ccc3c(c2)c(C#N)cn3C)c(OC)c1OC	310	2000	270	290	
61	16900	COc1cc(C(=O)c2ccc3c(c2)c(C=O)cn3C)cc(OC)c1OC	3000	> 10000	320	310	
95	4000	C=C(c1ccc2c(c1)c(C=NO)cn2C)c1ccc(OC)c(OC)c1OC	320	290	34	270	
32		C=C(c1ccc2c(c1)c(CO)cn2C)c1ccc(OC)c(OC)c1OC	460	440	300	220	
32		C=C(c1cc(OC)c(OC)c(OC)c1)c1ccc2c(c1)c(CO)cn2C	2000	3200	310	250	
91	5000	C=C(c1cc(OC)c(OC)c(OC)c1)c1ccc2c(c1)c(C(=O)O)cn2C	550	1100	880	1100	
100	400	COc1ccc(C(=O)c2ccc3c(ccn3C)c2)c(OC)c1OC	240	380		240	
89	2200	C=C(c1ccc2c(c1)c(C#N)cn2C)c1ccc(OC)c(OC)c1OC	32	360	32	27	
98	4000	C=C(c1ccc2c(c1)c(C=O)cn2C)c1ccc(OC)c(OC)c1OC	230	1800	32	32	Active
100	900	C=C(c1cc(OC)c(OC)c(OC)c1)c1ccc2c(c1)c(C=O)cn2C	62	3000	20	28	Active
88	7000	COc1cc(C(=CC=O)c2ccc3c(c2)c(C=O)cn3C)cc(OC)c1OC	220	340	31	33	
12		C=C(c1cc(OC)c(OC)c(OC)c1)c1ccc2c(c1)c(C=NN)cn2C	300	3200	38	180	
2		COc1cc(C(=O)c2ccc3c(c2)c(C(=O)O)cn3C)cc(OC)c1OC	> 10000	> 10000	7000	> 10000	

The remaining lines, values behind:

Structure (SMILES)	inhibition (Bos taurus) [%]	IC50 [2] [nM]	IC50 (HT-29) [nM]	IC50 (A549) [nM]	IC50 (HeLa [1]) [nM]	IC50 (HL-60) [nM]	inhibition (HeLa [3])
COc1cc(C(=O)c2ccc3c(ccn3C)c2)cc(OC)c1OC	98	7900	27	190	25	27	
COc1cc(/C(=C\C=O)c2ccc3c(c2)c(C=O)cn3C)cc(OC)c1OC	96		170	320	30	29	
C=C(c1cc(OC)c(OC)c(OC)c1)c1ccc2[nH]ccc2c1	36		5100	9000	2100	3600	
COc1cc(C(C)c2ccc3c(c2)c(C)cn3C)cc(OC)c1OC (stereo not given)	90		310	320	310	280	
C=C(c1cc(OC)c(OC)c(OC)c1)c1ccc2c(ccn2C)c1	96	700	3.1	28	2.7	2.8	
COc1cc(C(C)c2ccc3[nH]cc(C=O)c3c2)cc(OC)c1OC (stereo not given)	0		5800	9100	5800	5400	
COc1cc(C(O)c2nc3ccc(Br)cc3n2C)cc(OC)c1OC (stereo not given)	22		> 10000	> 10000	> 10000	> 10000	
COc1cc(C(C)c2ccc3[nH]ccc3c2)cc(OC)c1OC (stereo not given)	5		3300	4900	2300	3400	
COc1cc(C(O)c2nc3cc(Br)ccc3n2C)cc(OC)c1OC (stereo not given)	2		> 10000	> 10000	> 10000	> 10000	
COc1cc(C(=O)c2nc3ccc(Br)cc3n2C)cc(OC)c1OC	37		2700	10000	2300	2400	
COc1cc(C(=O)c2ccc3ocnc3c2)cc(OC)c1OC	0		2800	10000	340	470	
COc1cc(C(=O)c2nc3cc(Br)ccc3n2C)cc(OC)c1OC	37		340	400	190	29	
